Test results: ChEMBL document CHEMBL1143280, “Discovery and optimization of imidazo[1,2-a]pyridine inhibitors of insulin-like growth factor-1 receptor (IGF-1R)” (Bioorg Med Chem Lett, 2009)
Values belong to the compound of their own block, whether it stands above or below them.

What was measured:
[1] = biological target: Mitogen-activated protein kinase 14 (Homo sapiens, UniProt Q16539); experiment: Inhibition of p38alpha
[2] = biological target: T1, Insulin-like growth factor 1 receptor (Homo sapiens, UniProt P08069); experiment: Inhibition of GST-tagged IGF1R (957-1367) expressed in baculovirus by time-resolved fluorescence assay
T1 sequence (P08069 31-736 limits assumed): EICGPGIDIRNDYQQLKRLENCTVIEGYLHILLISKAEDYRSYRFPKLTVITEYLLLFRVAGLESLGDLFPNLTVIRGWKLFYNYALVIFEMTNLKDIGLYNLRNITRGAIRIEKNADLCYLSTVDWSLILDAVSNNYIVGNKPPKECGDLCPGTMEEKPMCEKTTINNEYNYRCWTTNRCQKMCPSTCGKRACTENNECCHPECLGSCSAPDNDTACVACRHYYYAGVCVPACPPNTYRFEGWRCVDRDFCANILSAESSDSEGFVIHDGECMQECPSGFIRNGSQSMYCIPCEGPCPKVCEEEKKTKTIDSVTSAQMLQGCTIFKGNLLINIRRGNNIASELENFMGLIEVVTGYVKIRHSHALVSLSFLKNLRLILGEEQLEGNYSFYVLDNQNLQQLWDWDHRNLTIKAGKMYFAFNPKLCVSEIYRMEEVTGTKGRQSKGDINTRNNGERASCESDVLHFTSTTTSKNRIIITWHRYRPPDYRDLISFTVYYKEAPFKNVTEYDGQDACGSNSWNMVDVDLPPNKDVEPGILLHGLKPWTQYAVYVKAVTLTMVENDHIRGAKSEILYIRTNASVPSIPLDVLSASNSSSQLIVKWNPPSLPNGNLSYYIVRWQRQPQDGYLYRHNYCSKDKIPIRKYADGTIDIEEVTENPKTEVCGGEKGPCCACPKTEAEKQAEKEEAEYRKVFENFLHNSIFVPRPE
T1 sequence (P08069 741-1367 limits assumed): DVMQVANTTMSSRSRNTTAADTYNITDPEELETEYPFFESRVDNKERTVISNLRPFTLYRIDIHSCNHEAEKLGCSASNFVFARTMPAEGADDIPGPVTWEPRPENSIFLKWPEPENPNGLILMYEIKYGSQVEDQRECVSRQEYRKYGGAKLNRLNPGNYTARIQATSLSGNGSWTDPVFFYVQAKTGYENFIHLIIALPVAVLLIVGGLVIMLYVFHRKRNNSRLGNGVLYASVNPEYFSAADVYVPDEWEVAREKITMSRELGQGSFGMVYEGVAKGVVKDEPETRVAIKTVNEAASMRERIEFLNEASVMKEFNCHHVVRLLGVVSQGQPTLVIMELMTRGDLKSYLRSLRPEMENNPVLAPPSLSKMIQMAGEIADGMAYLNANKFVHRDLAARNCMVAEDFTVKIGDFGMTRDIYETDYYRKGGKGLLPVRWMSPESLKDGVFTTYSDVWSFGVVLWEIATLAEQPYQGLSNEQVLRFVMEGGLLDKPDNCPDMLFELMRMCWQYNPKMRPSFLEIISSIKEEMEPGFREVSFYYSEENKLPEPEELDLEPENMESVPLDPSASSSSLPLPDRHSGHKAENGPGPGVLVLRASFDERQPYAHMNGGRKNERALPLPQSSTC

[3] = Clearance in po dosed mouse; assay type: ADME, organism-based; conditions: in vivo
[4] = biological target: Epidermal growth factor receptor (Homo sapiens, UniProt P00533); experiment: Inhibition of EGFR
[5] = biological target: Tyrosine-protein kinase Lck (Homo sapiens, UniProt P06239); experiment: Inhibition of LCK
Tyrosine-protein kinase Lck, sequence (P06239 whole entry): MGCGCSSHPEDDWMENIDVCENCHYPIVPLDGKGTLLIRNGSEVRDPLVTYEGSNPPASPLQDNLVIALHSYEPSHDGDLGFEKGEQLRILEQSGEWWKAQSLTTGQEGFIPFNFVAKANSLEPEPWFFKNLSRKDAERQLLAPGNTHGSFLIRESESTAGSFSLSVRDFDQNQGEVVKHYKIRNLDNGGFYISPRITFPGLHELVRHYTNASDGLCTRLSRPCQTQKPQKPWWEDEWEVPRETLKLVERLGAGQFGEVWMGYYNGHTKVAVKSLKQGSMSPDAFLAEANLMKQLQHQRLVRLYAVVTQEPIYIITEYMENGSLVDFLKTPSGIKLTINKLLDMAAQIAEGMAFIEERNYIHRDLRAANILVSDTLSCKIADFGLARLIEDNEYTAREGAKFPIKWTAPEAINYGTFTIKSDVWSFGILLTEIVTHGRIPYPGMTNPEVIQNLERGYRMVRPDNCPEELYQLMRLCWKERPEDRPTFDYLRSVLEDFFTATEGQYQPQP

[6] = biological target: Receptor tyrosine-protein kinase erbB-2 (Homo sapiens, UniProt P04626); experiment: Inhibition of ErbB2
[7] = biological target: Aurora kinase B (Homo sapiens, UniProt Q96GD4); experiment: Inhibition of Aurora B
Aurora kinase B, sequence (Q96GD4 whole entry): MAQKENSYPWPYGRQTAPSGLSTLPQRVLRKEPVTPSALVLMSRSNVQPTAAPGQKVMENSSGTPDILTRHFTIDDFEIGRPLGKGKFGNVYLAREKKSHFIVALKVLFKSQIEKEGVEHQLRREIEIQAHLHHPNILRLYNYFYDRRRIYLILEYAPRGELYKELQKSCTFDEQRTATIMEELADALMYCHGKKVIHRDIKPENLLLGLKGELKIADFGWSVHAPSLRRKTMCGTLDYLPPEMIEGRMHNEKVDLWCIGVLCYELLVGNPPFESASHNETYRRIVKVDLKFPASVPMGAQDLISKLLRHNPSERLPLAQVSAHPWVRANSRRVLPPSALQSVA

[8] = tested on: Mus musculus; experiment: Dose normalized AUC (0 to 6 hrs) in po dosed mouse; assay type: ADME, organism-based; parameters: time < 6 hr, route oral; conditions: in vivo
In short: (§1)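 Oral dosing in mice; dose-normalized AUC in ng h/mL/(mg/kg) calculated over 0–6 h.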

[9] = biological target: T2, Insulin receptor (Homo sapiens, UniProt P06213); experiment: Inhibition of GST-tagged insulin receptor expressed in baculovirus by time-resolved fluorescence assay
In short: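 GST-tagged IR intracellular domain (aa 979–1382), baculovirus-expressed, activated at 2.7 µM with 2 mM ATP in 50 mM Hepes pH 7.5, 10 mM MgCl2, BSA. Phosphopeptide by TRF with streptavidin-allophycocyanin and Eu-anti-phosphotyrosine. n ≥ 2.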

[10] = biological target: Serine/threonine-protein kinase B-raf (Homo sapiens, UniProt P15056, V600E); experiment: Inhibition of B-raf V600E mutant
Serine/threonine-protein kinase B-raf, sequence (P15056 2-766 V600E limits assumed): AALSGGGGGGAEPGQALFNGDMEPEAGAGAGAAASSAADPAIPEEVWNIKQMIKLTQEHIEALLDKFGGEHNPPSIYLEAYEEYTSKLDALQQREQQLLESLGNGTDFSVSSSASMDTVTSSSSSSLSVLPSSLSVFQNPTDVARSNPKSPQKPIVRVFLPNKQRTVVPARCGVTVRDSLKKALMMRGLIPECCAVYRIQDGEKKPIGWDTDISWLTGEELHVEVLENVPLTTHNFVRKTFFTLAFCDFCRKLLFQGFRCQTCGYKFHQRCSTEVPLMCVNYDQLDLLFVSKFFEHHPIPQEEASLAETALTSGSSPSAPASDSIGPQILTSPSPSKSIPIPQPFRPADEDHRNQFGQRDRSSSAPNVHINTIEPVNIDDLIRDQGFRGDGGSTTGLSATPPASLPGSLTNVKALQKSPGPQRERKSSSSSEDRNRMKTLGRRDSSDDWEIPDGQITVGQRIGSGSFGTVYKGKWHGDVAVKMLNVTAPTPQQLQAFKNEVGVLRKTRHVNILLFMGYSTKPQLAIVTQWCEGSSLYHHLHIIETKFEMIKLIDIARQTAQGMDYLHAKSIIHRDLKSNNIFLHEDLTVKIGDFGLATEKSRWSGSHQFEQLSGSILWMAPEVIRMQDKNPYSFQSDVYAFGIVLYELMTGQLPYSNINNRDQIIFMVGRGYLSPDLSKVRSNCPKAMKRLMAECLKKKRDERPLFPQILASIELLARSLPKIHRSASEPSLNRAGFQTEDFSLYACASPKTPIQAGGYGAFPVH

[11] = biological target: T3, Aurora kinase A (Homo sapiens, UniProt O14965); experiment: Inhibition of Aurora A
T3 sequence (O14965 whole entry): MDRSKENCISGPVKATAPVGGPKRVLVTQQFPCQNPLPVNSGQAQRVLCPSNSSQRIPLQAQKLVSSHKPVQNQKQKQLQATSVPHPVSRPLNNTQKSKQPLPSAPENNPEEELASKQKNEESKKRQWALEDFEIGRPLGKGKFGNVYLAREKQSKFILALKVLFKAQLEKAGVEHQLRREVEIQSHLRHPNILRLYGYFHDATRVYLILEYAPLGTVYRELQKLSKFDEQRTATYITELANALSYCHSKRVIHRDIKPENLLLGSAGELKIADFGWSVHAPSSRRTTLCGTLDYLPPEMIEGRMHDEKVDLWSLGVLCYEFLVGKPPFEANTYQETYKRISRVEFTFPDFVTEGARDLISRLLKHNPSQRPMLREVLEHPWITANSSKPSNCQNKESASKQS

[12] = biological target: Receptor tyrosine-protein kinase erbB-4 (Homo sapiens, UniProt Q15303); experiment: Inhibition of ErbB4
Receptor tyrosine-protein kinase erbB-4, sequence (Q15303 whole entry): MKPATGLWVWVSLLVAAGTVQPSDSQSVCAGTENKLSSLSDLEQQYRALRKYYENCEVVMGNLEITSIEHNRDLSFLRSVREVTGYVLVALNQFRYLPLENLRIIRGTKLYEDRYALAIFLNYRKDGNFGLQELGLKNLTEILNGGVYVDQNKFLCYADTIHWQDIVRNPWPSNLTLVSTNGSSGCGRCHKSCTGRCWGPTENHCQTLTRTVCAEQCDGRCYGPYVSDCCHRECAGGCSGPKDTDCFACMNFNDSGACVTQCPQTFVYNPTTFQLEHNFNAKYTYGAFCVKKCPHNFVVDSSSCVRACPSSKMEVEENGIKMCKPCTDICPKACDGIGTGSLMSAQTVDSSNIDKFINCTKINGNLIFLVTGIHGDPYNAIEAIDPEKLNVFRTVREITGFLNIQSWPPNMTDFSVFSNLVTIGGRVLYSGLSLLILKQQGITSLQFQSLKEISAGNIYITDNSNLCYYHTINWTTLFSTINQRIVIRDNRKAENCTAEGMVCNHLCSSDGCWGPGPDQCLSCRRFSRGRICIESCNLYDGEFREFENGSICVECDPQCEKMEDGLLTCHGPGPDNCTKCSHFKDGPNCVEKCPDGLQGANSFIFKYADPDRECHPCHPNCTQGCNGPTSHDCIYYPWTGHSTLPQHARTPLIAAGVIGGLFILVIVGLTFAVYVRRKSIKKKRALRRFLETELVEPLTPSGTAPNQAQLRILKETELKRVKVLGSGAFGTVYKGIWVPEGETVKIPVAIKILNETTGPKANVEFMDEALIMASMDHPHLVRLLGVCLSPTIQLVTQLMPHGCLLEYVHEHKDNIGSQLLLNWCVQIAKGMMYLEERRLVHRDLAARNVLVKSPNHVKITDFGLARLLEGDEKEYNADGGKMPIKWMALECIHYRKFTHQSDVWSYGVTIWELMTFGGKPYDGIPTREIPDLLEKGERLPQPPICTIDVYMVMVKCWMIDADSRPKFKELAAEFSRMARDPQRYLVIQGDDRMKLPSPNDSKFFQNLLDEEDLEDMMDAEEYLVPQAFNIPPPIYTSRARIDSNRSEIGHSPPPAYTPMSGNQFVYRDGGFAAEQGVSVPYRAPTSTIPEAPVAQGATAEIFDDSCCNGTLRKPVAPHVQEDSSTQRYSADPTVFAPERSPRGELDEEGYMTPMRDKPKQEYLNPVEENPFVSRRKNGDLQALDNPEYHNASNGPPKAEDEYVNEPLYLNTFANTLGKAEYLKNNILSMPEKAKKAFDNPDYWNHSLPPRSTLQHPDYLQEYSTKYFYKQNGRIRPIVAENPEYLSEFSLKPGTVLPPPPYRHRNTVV

[13] = biological target: T2, Insulin receptor; experiment: Binding affinity to insulin receptor by liquid scintillation counting; conditions: read-out: Ki(app)
In short: (§2)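 Activated IGF-1R or IR kinase domains (pre-activated at 500 nM with 1 mM ATP for 30 min in pH 7.2 Hepes/MgCl2/BSA buffer with phosphatase inhibitors) were used at 0.5 nM final. Enzyme and ATP were pre-incubated with inhibitor for 6 h. […] Product was filter-captured and scintillation-counted. IC50 was converted to apparent Ki by Cheng–Prusoff.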

[14] = biological target: T1, Insulin-like growth factor 1 receptor; experiment: Inhibition of human IGF1R autophosphorylation in transfected mouse NIH3T3 cells; assay type: cell-based
[15] = biological target: T1, Insulin-like growth factor 1 receptor; experiment: Binding affinity to IGF1R by liquid scintillation counting; conditions: read-out: Ki(app); in short: as §2
[16] = Oral bioavailability in Beagle dog at 7.2 mg/kg; assay type: ADME, organism-based, Canis lupus familiaris; conditions: in vivo
In short: (§3)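 Compound given as solution in 1.0% DMSO, 20% Captisol in saline (IV) or water (PO); dog PO given as partial suspension. IV doses 0.6–1.3 mg/kg, PO 2.1–7.2 mg/kg by species. Male Sprague–Dawley rats, male beagle dogs, male cynomolgus monkeys. Data over 0–24 h; dose-normalized AUC as ng h/mL/(mg/kg).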

[17] = tested on: Cynomolgus monkey; experiment: Volume of distribution at steady state in cynomolgus monkey at 2.1 mg/kg, po; assay type: ADME, organism-based, Macaca fascicularis; parameters: dose 2.1 mg/kg, route oral; conditions: in vivo; in short: as §3
[18] = Clearance in Sprague-Dawley rat at 3 mg/kg, po; assay type: ADME, organism-based; parameters: dose 3 mg/kg, route oral; conditions: in vivo; in short: as §3
[19] = tested on: LP-1; experiment: Antiproliferative activity against human LP-1 cells after 72 hrs by Celltiter assay; assay type: functional, cell-based; conditions: LP-1, 72 h
In short: (§4)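 Cells seeded in 96-well dishes and incubated overnight at 37 °C, then exposed to a range of inhibitor concentrations for 72 h. Proliferation read by CellTiter-Glo luminescence per manufacturer's protocol. IC50 from 4-parameter curve fit.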

[20] = tested on: Canis familiaris; experiment: Volume of distribution at steady state in Beagle dog at 7.2 mg/kg, po; assay type: ADME, organism-based, Canis lupus familiaris; parameters: dose 7.2 mg/kg, route oral; conditions: in vivo; in short: as §3
[21] = tested on: HFF; experiment: Antiproliferative activity against HFF cells after 72 hrs by Celltiter assay; assay type: cell-based; conditions: Homo sapiens; in short: as §4
[22] = tested on: Canis familiaris; experiment: Dose normalized AUC in Beagle dog at 7.2 mg/kg, po; assay type: ADME, organism-based, Canis lupus familiaris; parameters: dose 7.2 mg/kg, route oral; conditions: in vivo; in short: as §3
[23] = Oral bioavailability in Sprague-Dawley rat at 3 mg/kg; assay type: ADME, organism-based; conditions: in vivo; in short: as §3
[24] = tested on: Rattus norvegicus; experiment: Dose normalized AUC in Sprague-Dawley rat at 3 mg/kg, po; assay type: ADME, organism-based; parameters: dose 3 mg/kg, route oral; conditions: in vivo; in short: as §3
[25] = tested on: Rattus norvegicus; experiment: Volume of distribution at steady state in Sprague-Dawley rat at 3 mg/kg, po; assay type: ADME, organism-based; parameters: dose 3 mg/kg, route oral; conditions: in vivo; in short: as §3
[26] = biological target: T2, Insulin receptor; experiment: Inhibition of human insulin receptor autophosphorylation in transfected mouse NIH3T3 cells; assay type: cell-based
In short: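 NIH-3T3 cells expressing human IR were grown on collagen-coated plates for 24 h, then given inhibitor or DMSO. After 2 h they were stimulated with bovine insulin for 15 min and lysed in RIPA. Lysates were captured overnight at 4 °C on anti-IRβ plates. Phospho-IR was detected by Eu-phosphotyrosine antibody time-resolved fluorescence (340/615 nm), and total IR by anti-IR. IC50 was taken from the phospho/total ratio curves.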

[27] = Antiproliferative activity against human TC71 cells after 72 hrs by Celltiter assay; assay type: functional, cell-based; conditions: TC-71, 72 h; in short: as §4
[28] = Clearance in cynomolgus monkey at 2.1 mg/kg, po; assay type: ADME, organism-based, Macaca fascicularis; parameters: dose 2.1 mg/kg, route oral; conditions: in vivo; in short: as §3
[29] = tested on: A549; experiment: Antiproliferative activity against human A549 cells after 72 hrs by Celltiter assay; assay type: functional, cell-based; conditions: A549, 72 h; in short: as §4
[30] = tested on: Cynomolgus monkey; experiment: Dose normalized AUC in cynomolgus monkey at 2.1 mg/kg, po; assay type: ADME, organism-based, Macaca fascicularis; parameters: dose 2.1 mg/kg, route oral; conditions: in vivo; in short: as §3
[31] = Clearance in Beagle dog at 7.2 mg/kg, po; assay type: ADME, organism-based, Canis lupus familiaris; parameters: dose 7.2 mg/kg, route oral; conditions: in vivo; in short: as §3
[32] = Antiproliferative activity against human SK-ES cells after 72 hrs by Celltiter assay; assay type: functional, cell-based; in short: as §4
[33] = Antiproliferative activity against human NCI-H929 cells after 72 hrs by Celltiter assay; assay type: functional, cell-based; conditions: NCI-H929, 72 h; in short: as §4
[34] = Oral bioavailability in cynomolgus monkey at 2.1 mg/kg; assay type: ADME, organism-based, Macaca fascicularis; conditions: in vivo; in short: as §3
[35] = tested on: COLO 205; experiment: Antiproliferative activity against human COLO205 cells after 72 hrs by Celltiter assay; assay type: functional, cell-based; conditions: COLO 205, 72 h; in short: as §4
[36] = tested on: Mus musculus; experiment: Dose normalized AUC (0 to 6 hrs) in mouse at 7.3 mg/kg, po; assay type: ADME, organism-based; parameters: time < 6 hr, dose 7.3 mg/kg, route oral; conditions: in vivo; in short: as §1

Mitogen-activated protein kinase 14, sequence (Q16539 whole entry): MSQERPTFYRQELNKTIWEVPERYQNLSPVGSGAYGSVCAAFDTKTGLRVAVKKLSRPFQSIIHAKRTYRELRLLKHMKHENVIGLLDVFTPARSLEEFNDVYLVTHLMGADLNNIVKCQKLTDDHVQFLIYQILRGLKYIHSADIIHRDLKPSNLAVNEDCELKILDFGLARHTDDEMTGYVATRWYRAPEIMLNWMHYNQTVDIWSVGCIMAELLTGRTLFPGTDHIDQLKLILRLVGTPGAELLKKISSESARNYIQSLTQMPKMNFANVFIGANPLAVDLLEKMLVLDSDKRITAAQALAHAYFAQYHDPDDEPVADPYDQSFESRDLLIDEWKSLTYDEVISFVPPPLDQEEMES

IC50 [1]: 440 nM | IC50 [2]: 5 nM | CL/F [3]: 13.6 mL/min/kg | IC50 [4]: 57 nM | IC50 [5]: 1200 nM | IC50 [6]: 72 nM | IC50 [7]: 200 nM | AUC [8]: 1060 ng·h/mL | IC50 [9]: 5 nM | IC50 [10]: 80 nM | IC50 [11]: 1600 nM | IC50 [12]: 74 nM | Ki [13]: 2.2 nM | IC50 [14]: 36 nM | Ki [15]: 5.2 nM
SMILES: COc1cc(N2CCC(N3CCN(S(C)(=O)=O)CC3)CC2)ccc1Nc1nccc(-c2c(-c3cccc(C(=O)Nc4c(F)cccc4F)c3)nc3ccccn23)n1

IC50 [2]: 3 nM | AUC [8]: 216 ng·h/mL | IC50 [14]: 65 nM
SMILES: COc1cc(N2CCC(N3CCN(C(C)=O)CC3)CC2)ccc1Nc1nccc(-c2c(-c3cccc(C(=O)Nc4c(F)cccc4F)c3)nc3ccccn23)n1

IC50 [2]: 1 nM | IC50 [14]: 177 nM
SMILES: CN(C)CCOc1cccc(Nc2nccc(-c3c(-c4cccc(C(=O)Nc5c(F)cccc5F)c4)nc4ccccn34)n2)c1

IC50 [2]: 2 nM | IC50 [14]: 87 nM
SMILES: O=C(Nc1c(F)cccc1F)c1cccc(-c2nc3ccccn3c2-c2ccnc(Nc3ccc(N4CCC(N5CCCCC5)CC4)cc3)n2)c1

IC50 [2]: 2 nM | AUC [8]: 494 ng·h/mL | IC50 [14]: 40 nM
SMILES: COc1cc(N2CCC(N3CC[C@@H](F)C3)CC2)ccc1Nc1nccc(-c2c(-c3cccc(C(=O)Nc4c(F)cccc4F)c3)nc3ccccn23)n1

IC50 [2]: 2 nM | AUC [8]: 203 ng·h/mL | IC50 [14]: 28 nM
SMILES: COc1cc(N2CCC(N3CCN(C)CC3)CC2)ccc1Nc1nccc(-c2c(-c3cccc(C(=O)Nc4c(F)cccc4F)c3)nc3ccccn23)n1

IC50 [2]: 2 nM | AUC [8]: 121 ng·h/mL | IC50 [14]: 38 nM
SMILES: COc1cc(N2CCC(N3CCCC3)CC2)ccc1Nc1nccc(-c2c(-c3cccc(C(=O)Nc4c(F)cccc4F)c3)nc3ccccn23)n1

SMILES: CCc1cc(Nc2nccc(-c3c(-c4ccc(OC)c(C(=O)Nc5c(F)cccc5F)c4)nc4ccccn34)n2)c(OC)cc1N1CCC(N2CCN(S(C)(=O)=O)CC2)CC1
IC50 [1]: 11000 nM | bioavailability [16]: 47% | IC50 [2]: 27 nM | Vdss [17]: 9.8 L/kg | CL/F [18]: 5.8 mL/min/kg | IC50 [19]: 104 nM | IC50 [4]: > 10000 nM | IC50 [5]: > 3000 nM | Vdss [20]: 4.7 L/kg | IC50 [21]: > 20000 nM | AUC [22]: 870 ng·h/mL | IC50 [6]: > 10000 nM | bioavailability [23]: 63% | IC50 [7]: 4500 nM | AUC [24]: 1220 ng·h/mL | IC50 [9]: 25 nM | Vdss [25]: 7.5 L/kg | IC50 [26]: 19 nM | IC50 [27]: 35 nM | CL/F [28]: 13.9 mL/min/kg | IC50 [29]: > 20000 nM | AUC [30]: 1070 ng·h/mL | CL/F [31]: 8.7 mL/min/kg | IC50 [32]: 61 nM | IC50 [10]: > 2000 nM | IC50 [33]: 81 nM | IC50 [11]: > 1500 nM | IC50 [12]: > 25000 nM | Ki [13]: 1.3 nM | IC50 [14]: 22 nM | bioavailability [34]: 97% | IC50 [35]: 124 nM | Ki [15]: 1.6 nM

IC50 [1]: 1800 nM | IC50 [2]: 7 nM | IC50 [4]: 22 nM | IC50 [5]: 710 nM | IC50 [6]: 54 nM | IC50 [7]: 1300 nM | IC50 [9]: 7 nM | IC50 [10]: 320 nM | IC50 [11]: > 9500 nM | IC50 [12]: 140 nM
SMILES: CCc1cc(Nc2nccc(-c3c(-c4cccc(C(=O)Nc5c(F)cccc5F)c4)nc4ccccn34)n2)c(OC)cc1N1CCC(N2CCN(S(C)(=O)=O)CC2)CC1

IC50 [2]: 4 nM | AUC [8]: 549 ng·h/mL | IC50 [14]: 68 nM
SMILES: COc1cc(N2CCC(N3C[C@@H](C)O[C@@H](C)C3)CC2)ccc1Nc1nccc(-c2c(-c3cccc(C(=O)Nc4c(F)cccc4F)c3)nc3ccccn23)n1

IC50 [2]: 2 nM | CL/F [3]: 13.4 mL/min/kg | IC50 [14]: 38 nM | AUC [36]: 239 ng·h/mL
SMILES: COc1cc(N2CCC(N3CCCCC3)CC2)ccc1Nc1nccc(-c2c(-c3cccc(C(=O)Nc4c(F)cccc4F)c3)nc3ccccn23)n1

IC50 [2]: 2 nM | AUC [8]: 276 ng·h/mL | IC50 [14]: 41 nM
SMILES: COc1cc(N2CCC(N3CCOCC3)CC2)ccc1Nc1nccc(-c2c(-c3cccc(C(=O)Nc4c(F)cccc4F)c3)nc3ccccn23)n1
